From ChEMBL document CHEMBL1811902, “Thermodynamic and biological evaluation of a thrombin binding aptamer modified with several unlocked nucleic acid (UNA) monomers and a 2'-C-piperazino-UNA monomer” (Bioorg Med Chem, 2011)

Columns and labels:
Plasma [1] = assay: Anticoagulant activity in human plasma assessed as time required for clot formation in presence of compound minus time required for clot formation in absence of compound at 0.33 mM at 37 degC; assay type: functional
Summary of the method: (§1)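 Pooled citrate plasma from four healthy donors. Thrombin reagent pre-incubated with aptamer at 0.33 mM for 5 min, then mixed with an equal volume of plasma. Clotting time (thrombin time, seconds) read at 37 °C on an automated coagulation analyser. Antithrombin effect taken as the extra clotting time over a water-added reference.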

[2] = Thermodynamic stability in pH 7.0 buffer containing 100 mM Kcl, 10 mM sodium cacodylate; assay type: physicochemical
Summary of the method: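 UV melting at 295 nm over 5–95 °C at 0.2 °C/min. Samples annealed 5 min at 80 °C, then slowly cooled. Nine strand concentrations spanning 10^-5–10^-6 M, set from absorbance above 80 °C. Heating and cooling profiles recorded. Thermodynamic parameters from non-linear fitting of melting curves with a unimolecular transition model.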

Prothrombin = Prothrombin (Homo sapiens, UniProt P00734); assay: Binding affinity to thrombin at 37 degC by isothermal titration calorimetry
Summary of the method: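 ITC at 37 °C. One 0.2 µL pre-injection, discarded, then 19 × 2 µL injections. Heat of dilution from aptamer-into-buffer injections subtracted.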

Plasma [3] = assay: Anticoagulant activity in human plasma assessed as time required for clot formation at 0.33 mM at 37 degC; assay type: functional; summary of the method: as §1

Which Time (Plasma [1]) does the source give for `Cc1cn([C@H]2C[C@H](OP(N)(=O)OC[C@H]3O[C@@H](n4cnc5c(=O)[nH]c(N)nc54)C[C@@H]3OP(N)(=O)OC[C@H]3O[C@@H](n4cnc5c(=O)[nH]c(N)nc54)C[C@@H]3O)[C@@H](COP(N)(=O)O[C@H]3C[C@H](n4cc(C)c(=O)[nH]c4=O)O[C@@H]3COP(N)(=O)O[C@H]3C[C@H](n4cnc5c(=O)[nH]c(N)nc54)O[C@@H]3COP(N)(=O)O[C@H]3C[C@H](n4cnc5c(=O)[nH]c(N)nc54)O[C@@H]3COP(N)(=O)O[C@H]3C[C@H](n4cc(C)c(=O)[nH]c4=O)O[C@@H]3COP(N)(=O)O[C@H]3C[C@H](n4cnc5c(=O)[nH]c(N)nc54)O[C@@H]3COP(N)(=O)OC[C@@H](COP(N)(=O)O[C@H]3C[C@H](n4cnc5c(=O)[nH]c(N)nc54)O[C@@H]3COP(N)(=O)O[C@@H]3C[C@@H](COP(N)(=O)O[C@H]4C[C@H](n5cc(C)c(=O)[nH]c5=O)O[C@@H]4COP(N)(=O)O[C@H]4C[C@H](n5c(C)cc(=O)[nH]c5=O)O[C@@H]4COP(N)(=O)O[C@H]4C[C@H](n5cnc6c(=O)[nH]c(N)nc65)O[C@@H]4COP(N)(=O)O[C@H]4C[C@H](n5cnc6c(=O)[nH]c(N)nc65)O[C@@H]4COC(=O)CCCC[C@@H]4SC[C@@H]5NC(=O)N[C@@H]54)O[C@H]3n3cnc4c(=O)[nH]c(N)nc43)O[C@H](CN3CCNCC3)n3ccc(=O)[nH]c3=O)O2)c(=O)[nH]c1=O` (some centres undefined) here?
Its Time is 12.2 s.

What about the Tm [2] of the same molecule?
Its Tm is 45.2 °C.

What about the Kd (Prothrombin) of the same molecule?
Its Kd is 52.6 nM.

And the Time (Plasma [3])?
Its Time is 31.2 s.
